Experimental data collected from several papers.
Lines come from different studies, so protocols differ.
lecB: Fucose-binding lectin PA-IIL (lecB, Pseudomonas aeruginosa, UniProt Q9HYN5)
TMEM97: Sigma intracellular receptor 2 (TMEM97, Homo sapiens, UniProt Q5BJF2)
SIGMAR1: Sigma non-opioid intracellular receptor 1 (SIGMAR1, Cavia porcellus, UniProt Q60492)
CHRM3: Muscarinic acetylcholine receptor M3 (CHRM3, Homo sapiens, UniProt P20309)

The Ki of `CC(C)C[C@H](NC(=O)CNC(=O)[C@H](C)NC(=O)c1ccc(S(=O)(=O)NC[C@H]2O[C@@H](C)[C@@H](O)[C@@H](O)[C@@H]2O)cc1)C(=O)N[C@@H](C)C(=O)NC[C@@H]1CCN(c2cc3c(cc2F)c(=O)c(C(=O)O)cn3C2CC2)C1` is reported as 1.76 µM (lecB; ligand displacement, FP).
For `COc1cc2c(cc1OC)CN(CCc1ccc(NC(=O)c3cccc4c(=O)c5cccc(OC)c5[nH]c34)cc1)CC2`, the Ki was 0.077 µM (TMEM97; ligand displacement, radioligand).
With `CC(C)[C@]1(O)[C@H](O)[C@@H]2O[C@]23[C@]2(O[C@H]2C[C@H]2C4=C(CC[C@@]23C)C(=O)OC4)[C@@H]1O` the Ki was 85 µM (dCTP pyrophosphatase 1 (Homo sapiens, UniProt Q9H773); enzyme activity, inhibitor).
The Ki of `CN(C)CCCN1c2ccccc2CCc2ccc(Cl)cc21` is reported as 0.2 µM (TMEM97; ligand displacement, radioligand).
With `CCN(CC)CCNC(=O)c1ccc(F)cc1` the Ki was 8.9 µM (SIGMAR1; ligand displacement, radioligand; cell membranes).
`CC(C)C[C@H](NC(=O)CNC(=O)[C@H](C)NC(=O)c1ccc(S(=O)(=O)NC[C@H]2O[C@@H](C)[C@@H](O)[C@@H](O)[C@@H]2O)cc1)C(=O)N[C@@H](C)C(=O)N1CCN(c2cc3c(cc2F)c(=O)c(C(=O)O)cn3C2CC2)CC1` gave a Ki of 1.92 µM (lecB; ligand displacement, FP).
`CC(C)[C@@H](Nc1nc(Cl)nc2c1ncn2[C@H]1[C@H](O)[C@H](O)[C@]2(CN=[N+]=[N-])C[C@H]12)C1CC1` has a Ki of over 7.3 µM (Alpha-2B adrenergic receptor (ADRA2B, Homo sapiens, UniProt P18089); ligand displacement, radioligand).
With `COCCCN1CCN(c2ccccc2OC)CC1` the Ki was 0.17 µM (Alpha-1D adrenergic receptor (ADRA1D, Homo sapiens, UniProt P25100); cell-free assay).
For `Cn1cc(-c2cccc(N3CCc4c(sc5c4CC(C)(C)C5)C3=O)c2CO)cc(Nc2ccncn2)c1=O`, the Ki was 0.548 µM (Ephrin type-A receptor 7 (EPHA7, Homo sapiens, UniProt Q15375); cell-free assay).
`CN1[C@@H]2CC[C@H]1C[C@@H](OC(c1ccccc1)c1ccccc1)C2` gave a Ki of 0.0637 µM (TMEM97; ligand displacement, radioligand).
With `NC1C(O)C(O)C(O)C1O` (stereo not drawn) the Ki was 100 µM (Alpha-mannosidase 2 (Drosophila melanogaster, UniProt Q24451); enzyme activity, inhibitor, fluorescence).
For `c1cc(N2CCNCC2)c2cc[nH]c2c1`, the Ki was over 31.6 µM (CHRM3; ligand displacement, radioligand; cell membranes).
The Ki of `CCN(CC)CCO[C@H]1CC[C@@]2(C)C(=CC[C@@H]3[C@@H]2CC[C@]2(C)C(=O)CC[C@@H]32)C1` is reported as 0.0193 µM (TMEM97; ligand displacement, radioligand).
The Ki of `C[C@H](N)Cn1ncc2ccc3c(c21)CCCO3` is reported as 5.57 µM (5-hydroxytryptamine receptor 1B (Htr1b, Rattus norvegicus, UniProt P28564); ligand displacement, radioligand).
With `CC1=NC2(CCN(C)CC2)C(=O)N(c2c(C)cccc2C)C1=O` the Ki was 0.008 µM (SIGMAR1; cell-free assay).
With `CN1CCN(C2=Nc3ccccc3Oc3ccc(Cl)cc32)CC1` the Ki was 3.46 µM (TMEM97; ligand displacement, radioligand).
With `Cc1cc(N2CCNCC2)nc2ccccc12` the Ki was 31.6 µM (CHRM3; ligand displacement, radioligand; cell membranes).
`Cc1ncc(C)n2nc(/C=C/c3nc(N4CCCC4)cc(N4CCOCC4)n3)nc12` has a Ki of 0.00059 µM (cAMP and cAMP-inhibited cGMP 3',5'-cyclic phosphodiesterase 10A (Pde10a, Rattus norvegicus, UniProt Q9QYJ6); enzyme activity, inhibitor, TR-FRET).
